The record followed here is ChEMBL document CHEMBL3992510, “Urea Derivatives of 2-Aryl-benzothiazol-5-amines: A New Class of Potential Drugs for Human African Trypanosomiasis” (J Med Chem, 2017).

Series [1] in a line: Drug level in mouse plasma at 5 mg/kg, ip administered as single dose measured at 1 hr post dose by liquid chromatography/tandem mass spectrometric analysis. The series is classed as ADME, organism-based. Summed up: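 Single ip dose of 5 mg/kg in 5% DMSO/7% Tween 80/3% EtOH in 0.9% saline, three mice per compound (six for one compound). At 1 h, plasma is separated by centrifugation and brain homogenized in acetonitrile. Both are quantified by LC-MS/MS, with brain corrected for 3% v/w blood. Brain/plasma ratio is reported as mean ± SEM.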

Series [2] can be described thus: AUC (0 to infinity) in mouse at 50 mg/kg, po administered as single dose via gavage as 60% phosal 53 MCT/30% PEG400/10% EtOH formulation by liquid chromatography/tandem mass spectrometric analysis. The series is classed as ADME, organism-based. Also noted: dose 50 mg/kg, time infinity, route oral. The settings on record: in vivo. The method, boiled down: (§1)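 Single oral gavage dose of 50 mg/kg to groups of three mice, vehicle as in the line. Tail blood of 40 μL is taken into heparinized capillaries at time points out to as much as 32 h. It is spotted on dried-blood cards and quantified by LC-MS/MS. Values are means ± SEM of three mice.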

Series [3] is described as follows: Drug level in mouse brain at 50 mg/kg, po administered as single dose via gavage measured at 1 hr post dose by liquid chromatography/tandem mass spectrometric analysis. The series is classed as ADME, organism-based. The settings on record: read-out: Drug uptake. Summed up: (§2)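 Single 50 mg/kg oral dose in DMSO (5%), Tween 80 (7%), EtOH (3%) in 0.9% saline; groups of three mice killed at 1, 4, 8 and 24 h. Plasma separated by brief centrifugation; brain homogenised in acetonitrile; both assayed by LC-MS/MS, brain values corrected for 3% v/w blood content. Mean ± SEM of 3 mice; plasma LLQ 0.010 μM.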

Series [4] is described as follows: Drug level in mouse plasma at 50 mg/kg, po administered as single dose via gavage measured at 1 hr post dose by liquid chromatography/tandem mass spectrometric analysis. The series is classed as ADME, organism-based. The method, boiled down:
as §2

Series [5] is described as follows: Drug level in mouse brain at 50 mg/kg, po administered as single dose via gavage measured at 4 hrs post dose by liquid chromatography/tandem mass spectrometric analysis. The series is classed as ADME, organism-based. The note with it: read-out: Drug uptake. The method, boiled down: as §2
The test system of series [6] is Trypanosoma brucei rhodesiense. Kind of series: Antiparasitic activity against Trypanosoma brucei rhodesiense STIB900 infected in Swiss-Webster mouse assessed as reduction in parasitemia at 50 mg/kg, po bid administered via gavage from day 2 to 5 post infection measured on day 60 by microscopic method. The series is classed as functional, organism-based. The method, boiled down: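 Female Swiss-Webster (ND4 outbred) mice, 6–8 weeks old, five per group, are infected on day 0 with 1 × 10^4 parasites. Dosing is 50 mg/kg by oral gavage every 12 h on days 2–5 (eight doses) in 200 μL of 5% DMSO/7% Tween 80/3% EtOH in 0.9% saline. Tail blood is examined microscopically for 60 days, and mice become parasitemic are euthanized. Three mice are sampled before dose 7 and at 1 and 6 h after for plasma levels.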

The nature of series [7]: Drug level in mouse plasma at 50 mg/kg, po administered as single dose via gavage measured at 8 hrs post dose by liquid chromatography/tandem mass spectrometric analysis. The series is classed as ADME, organism-based. The method, boiled down:
as §2

A short description of series [8]: Drug level in Swiss-Webster mouse plasma infected with Trypanosoma brucei brucei TREU667 at 50 mg/kg, po bid administered via gavage for 10 days starting from 21 days post infection measured at 1 hr post last dose. The series is classed as ADME, organism-based.
A short description of series [9]: AUC (0 to infinity) in mouse plasma at 50 mg/kg, po administered as single dose via gavage by liquid chromatography/tandem mass spectrometric analysis. The series is classed as ADME, organism-based. Also noted: dose 50 mg/kg, time infinity, route oral. Summed up:
(§3)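 Time course after a single 50 mg/kg oral dose in 5% DMSO/7% Tween 80/3% EtOH in 0.9% saline. Mice are sacrificed in groups of three at 1, 4, 8 and 24 h. Plasma is separated by centrifugation and brain homogenized in acetonitrile, both measured by LC-MS/MS. Brain values are corrected for 3% v/w blood. Lower limit of quantitation 0.010 μM. Values are means ± SEM.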

The nature of series [10]: Drug level in mouse brain at 50 mg/kg, po administered as single dose via gavage measured at 8 hrs post dose by liquid chromatography/tandem mass spectrometric analysis. The series is classed as ADME, organism-based. The note with it: read-out: Drug uptake. The method, boiled down: as §2
The nature of series [11]: Drug level in Swiss-Webster mouse plasma infected with Trypanosoma brucei brucei TREU667 at 50 mg/kg, po bid administered via gavage for 10 days starting from 21 days post infection measured at 6 hrs post last dose. The series is classed as ADME, organism-based.
The nature of series [12]: Drug level in Swiss-Webster mouse plasma infected with Trypanosoma brucei rhodesiense STIB900 at 50 mg/kg, po bid administered via gavage for 4 days starting from 2 days post infection measured at 1 hr post last dose. The series is classed as ADME, organism-based. The method, boiled down: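 Female Swiss-Webster mice (ND4 outbred, 6−8 weeks), groups of five, infected day 0 with 1 × 10^4 T. b. rhodesiense STIB900; 50 mg/kg oral gavage every 12 h days 2−5 (eight doses) in 200 μL DMSO 5%, Tween 80 7%, EtOH 3% in 0.9% saline. Tail blood from 3 mice before dose 7, then 1 and 6 h post-dose, spotted on cards, LC-MS/MS.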

The nature of series [13]: Stability in mouse liver microsomes assessed as compound remaining at 1.5 uM in presence of NADPH measured after 60 mins by liquid chromatography/tandem mass spectrometric analysis. The series is classed as ADME, microsome. The note with it: read-out: Stability. Summed up: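 Pooled liver microsomes (0.5 mg/mL) are preincubated 5 min at 37 °C in 0.16 M KH2PO4 with 1 mM NADPH, then test compound is added at 1.5 μM. Aliquots are quenched with 4 volumes of acetonitrile at 0, 5, 10, 15, 30 and 60 min and analyzed by LC-MS/MS. Percent remaining at 5 or 60 min is given when t1/2 is outside the 5–60 min range. Controls: testosterone, dextromethorphan.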

Series [14] relates to Trypanosoma brucei brucei. As to the kind of experiment: Antitrypanosomal activity against Trypanosoma brucei brucei BF427 assessed as growth inhibition measured after 48 hrs by Alamar blue assay. The series is classed as functional. The note with it: BF427, 48 h. The method, boiled down:
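Bloodstream-form parasites in HMI-9 medium are exposed to serial compound dilutions in triplicate. Viability is read with Alamar Blue at 48 h. EC50 and EC90 come from nonlinear regression. Pentamidine isethionate is the control.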
For orientation: Alamar Blue is a resazurin reagent that responds to reducing activity.

A short description of series [15]: Drug level in mouse plasma at 50 mg/kg, po administered as single dose via gavage measured at 4 hrs post dose by liquid chromatography/tandem mass spectrometric analysis. The series is classed as ADME, organism-based. Summed up: as §2
The nature of series [16]: AUC (0 to infinity) in mouse brain at 50 mg/kg, po administered as single dose via gavage by liquid chromatography/tandem mass spectrometric analysis. The series is classed as ADME, organism-based. The arrangement: dose 50 mg/kg, time infinity, route oral. Summed up:
as §3

Series [17] can be described thus: Drug level in mouse plasma at 50 mg/kg, po administered as single dose via gavage measured at 24 hrs post dose by liquid chromatography/tandem mass spectrometric analysis. The series is classed as ADME, organism-based. The method, boiled down: as §2
Series [18] in a line: AUC (0 to infinity) in mouse at 50 mg/kg, po administered as single dose via gavage as 7% Tween 80/3% EtOH/5% DMSO formulation by liquid chromatography/tandem mass spectrometric analysis. The series is classed as ADME, organism-based. The arrangement: dose 50 mg/kg, route oral, time infinity. The settings on record: in vivo. Summed up:
as §1

Series [19] is described as follows: Drug level in mouse brain at 50 mg/kg, po administered as single dose via gavage measured at 24 hrs post dose by liquid chromatography/tandem mass spectrometric analysis. The note with it: read-out: Drug uptake. The series is classed as ADME, organism-based. The method, boiled down: as §2

Molecules are shown by their SMILES. Active and inactive are the calls of the source. No cut-off for these calls is given here.

Consider `O=C(Nc1ccc2sc(-c3ccc(F)c(F)c3)nc2c1)N1CC[C@H](F)C1`, for which the concentration at 1 h in series [1] was 2.27 µM; in series [3] it was 38.2 µM; in [4], 27.1 µM; in series [8], 23.1 µM; in [12], 18.6 µM. Besides, the AUC(0-inf) in series [2] was 245 µM·h; in series [9], 180 µM·h; in [16], 719 µM·h; in series [18], 220 to 221 µM·h. Moreover, the concentration at 4 h in series [5] was 45.2 µM; in series [15], 10.2 µM. Further, the result in series [6] was Active. In addition, the results for the concentration at 8 h in series [7] and in [10] were 8.97 µM and 48.1 µM, respectively. Also, the concentration at 6 h in [11] turned out to be 26.7 µM. The remaining at 1 h, 1.5 µM in series [13] stood at 73%. Further, the EC50 in [14] is 34.8 nM. The EC90 in [14] amounted to 54.8 nM. Further, the figures for the concentration at 24 h in [17] and in series [19] were 0.01 µM and 0.28 µM, respectively.

What is called AUC(0-inf) is total exposure, with the tail of the curve extrapolated. A lower AUC(0-inf) goes with less exposure. By EC50 is commonly meant the concentration needed to bring the measured effect to its halfway point. As usually defined, the EC90 is the point of the concentration-response curve where the effect stands at 90%.
